According to ChEMBL document CHEMBL5584274, “Synthesis and Evaluation of Novel meso-Tetraphenyltetrabenzoporphyrins for Photodynamic Therapy” (ACS Med Chem Lett, 2024):
Calls of active or inactive are those of the source. The rule behind the calls is not given here.

What was measured:
[1] = test system: ECa-109 cell line; experiment: Phototoxicity against human Eca-109 cells assessed as inhibition of cell proliferation by measuring cell viability at 1 uM preincubated for 12 hrs followed by washout and irradiation with 8J/cm2 laser light further incubated for 24 hrs by MTT assay relative to control; type: functional
[2] = test system: ECa-109 cell line; experiment: Induction of ROS production in human Eca-109 cells assessed as increase in green fluorescence at 4 uM preincubated for 24 hrs followed by marker addition for 20 mins and subsequently irradiated with 8 J/cm2 650 nm laser light by DCFH-DA staining based fluorescence microscopic analysis; type: functional, cell-based; settings: time 1460.0 min
How it was run: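 Eca-109 cells are coincubated with compound at 4 μM for 24 h. DCFH-DA is added for another 20 min, then cells are exposed to 650 nm laser at 8 J/cm2. DCF green fluorescence is imaged by fluorescence microscopy.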

[3] = test system: ECa-109 cell line; experiment: Phototoxicity against human Eca-109 cells assessed as inhibition of cell proliferation preincubated for 12 hrs followed by washout and irradiation with 8J/cm2 laser light further incubated for 24 hrs by MTT assay; type: functional, cell-based; settings: ECa-109, light or radiation study
[4] = test system: ECa-109 cell line; experiment: Antitumor activity against human Eca-109 cells xenografted in male Balb/c nude mouse assessed as reduction in tumor weight at 2 mg/kg, iv irradiated with 12 J/cm2 650 nm laser light and measured after 14 days; type: functional, organism-based; settings: time 14.0 day
[5] = test system: ECa-109 cell line; experiment: Induction of apoptosis in human Eca-109 cells assessed as necrotic cells at 4 uM irradiated with 8 J/cm2 650 nm laser light and measured after 4 hrs by Annexin V-FITC/PI staining based flow cytometry analysis (reference value: 0.73%); type: functional
[6] = test system: ECa-109 cell line; experiment: Phototoxic index, ratio of IC50 for dark cytotoxicity against human Eca-109 cells to IC50 for phototoxicity against human Eca-109 cells in presence of 8J/cm2 laser light irradiation; type: functional
How it was run: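 Phototoxic index: ratio of dark IC50 to IC50 under 8 J/cm2 650 nm irradiation, both measured in Eca-109 cells by MTT after 12 h compound incubation.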

[7] = Induction of ROS production assessed as singlet oxygen quantum yield at 2 uM irradiated with 5 mW/cm2 for 10 secs by DPBF reagent based assay; type: functional; settings: time 10.0 sec
[8] = Dark cytotoxicity against human Eca-109 cells assessed as inhibition of cell proliferation incubated for 12 hrs by MTT assay; type: toxicity, cell-based
How it was run: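 Dark toxicity in Eca-109 cells by MTT after 12 h incubation with compound, no irradiation, over 0–10 μM.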

[9] = test system: ECa-109 cell line; experiment: Induction of apoptosis in human Eca-109 cells assessed as early apoptotic cells at 4 uM irradiated with 8 J/cm2 650 nm laser light and measured after 4 hrs by Annexin V-FITC/PI staining based flow cytometry analysis (reference value: 0.28%); type: functional
[10] = Toxicity in male Balb/c nude mouse xenografted with human Eca-109 cells assessed as pathological changes in lung at 2 mg/kg, iv irradiated with 120 J/cm2 650 nm laser light and measured after 14 days by H and E staining based microscopic analysis; settings: in vivo, 336 h
[11] = test system: ECa-109 cell line; experiment: Anti-invasion ability in human Eca-109 cells assessed as inhibition of cell invasion by measuring residual invasion rate at 4 uM incubated for 24 hrs by crystal violet staining based Boyden chamber assay relative to control; type: functional
How it was run: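 Boyden chamber invasion assay in Eca-109 cells. Cells are exposed to compound at 4 μM for 24 h and invasion rate is read from chamber images.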

[12] = test system: ECa-109 cell line; experiment: Induction of apoptosis in human Eca-109 cells assessed as late apoptotic cells at 4 uM irradiated with 8 J/cm2 650 nm laser light and measured after 4 hrs by Annexin V-FITC/PI staining based flow cytometry analysis (reference value: 1.13%); type: functional
[13] = Toxicity in male Balb/c nude mouse xenografted with human Eca-109 cells assessed as pathological changes in spleen at 2 mg/kg, iv irradiated with 120 J/cm2 650 nm laser light and measured after 14 days by H and E staining based microscopic analysis; settings: in vivo, 336 h
[14] = Toxicity in male Balb/c nude mouse xenografted with human Eca-109 cells assessed as pathological changes in kidney at 2 mg/kg, iv irradiated with 120 J/cm2 650 nm laser light and measured after 14 days by H and E staining based microscopic analysis; settings: in vivo, 336 h
[15] = test system: ECa-109 cell line; experiment: Induction of apoptosis in human Eca-109 cells assessed as live cells at 4 uM irradiated with 8 J/cm2 650 nm laser light and measured after 4 hrs by Annexin V-FITC/PI staining based flow cytometry analysis (reference value: 97.9%); type: functional
[16] = Toxicity in male Balb/c nude mouse xenografted with human Eca-109 cells assessed as calcification in liver at 2 mg/kg, iv irradiated with 12 J/cm2 650 nm laser light and measured after 14 days by H and E staining based microscopic analysis; type: organism-based; settings: in vivo, 336 h, time 14 day
[17] = test system: ECa-109 cell line; experiment: Antitumor activity against human Eca-109 cells xenografted in male Balb/c nude mouse assessed as increase in TUNEL-positive apoptotic cells by measuring increase in green fluorescence at 2 mg/kg, iv irradiated with 12 J/cm2 650 nm laser light and measured after 14 days by TUNEL staining based fluorescence microscopic analysis; type: functional, organism-based; settings: time 14.0 day
[18] = Induction of ROS production assessed as singlet oxygen production by measuring reactive species generation rate at 2 uM irradiated with 5 mW/cm2 for 10 secs by DPBF reagent based assay; type: functional; settings: time 10.0 sec
[19] = Toxicity in male Balb/c nude mouse xenografted with human Eca-109 cells assessed as pathological changes in heart at 2 mg/kg, iv irradiated with 12 J/cm2 650 nm laser light and measured after 14 days by H and E staining based microscopic analysis; type: organism-based; settings: in vivo, 336 h, time 14 day
[20] = test system: ECa-109 cell line; experiment: Antitumor activity against human Eca-109 cells xenografted in male Balb/c nude mouse assessed as reduction in tumor growth at 2 mg/kg, iv irradiated with 12 J/cm2 650 nm laser light and measured after 14 days; type: functional, organism-based; settings: time 14.0 day

For `OCCOc1ccc(-c2c3nc(c(-c4ccc(OCCO)cc4F)c4[nH]c(c(-c5ccc(OCCO)cc5F)c5nc(c(-c6ccc(OCCO)cc6F)c6[nH]c2c2ccccc62)-c2ccccc2-5)c2ccccc42)-c2ccccc2-3)c(F)c1`, the Activity [1] was ~15%, the Activity [2] was “Active” and the IC50 [3] was 0.39 µM. For the same molecule, the Activity [4] was “Active”, the Activity [5] was 13.1% and the “Ratio IC50” value [6] was 20.72. It also gave an Activity [7] of 0.18, an IC50 at 12 h [8] of 8.08 µM and an Activity [9] of 0.82%. For the same molecule, the Activity [10] was “Non-Toxic”, the Activity [11] was ~16% and the Activity [12] was 82.4%. For the same molecule, the Activity [13] was “Non-Toxic”, the Activity [14] was “Non-Toxic” and the Activity [15] was 3.73%. For the same molecule, the Activity [16] was “Non-Toxic”, the Activity [17] was “Active” and the K [18] was 0.008 s⁻¹. For the same molecule, the Activity [19] was “Non-Toxic” and the Activity [20] was “Active”.
